A selection: hits, their analogues and other compounds. The true share with any hit is near 11%.
M1 agonist = agonists of M1 muscarinic receptor | CHO-M1 cells, Fluo-4 calcium fluorescence, agonist mode; hits give high values | B-score at 10 µM | 64,000 tested, 3% active;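 active = fluorescence rise, raw or as B-score row- and column-corrected plate score, outside the 99.7% band of its plate's samples, either direction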
M1 antagonist = blocks the rat M1 muscarinic receptor response to acetylcholine; AID 628; 64,000 tested, 3.4% active; B-score at 10 µM; CHO-M1 cells, Fluo-4 calcium, ACh EC80 antagonist mode; hits give low values;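 active = calcium fluorescence response, raw or row-and-column corrected B-score, differing from the plate sample mean either way at a set confidence level, mostly lower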
mHtt clearance = compounds clearing mutant huntingtin protein. HeLa Exon1htt(103Q)mCFP, aggregate imaging; zero = plate's median compound well. inhibition, % at 1.5 µM. 47,000 tested, 0.42% active. AID 853;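 active = inhibition of aggregate fluorescence above about 70%, also judged a hit by eye on the cell image, limit read from the data, passing the limit was not always enough; inconclusive = no rule stated for this call; inactive = not judged a hit on image review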;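 note: cells exposed to compound for three days before fixation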
RORA act = activators of human nuclear receptor RORA; P35398; CHO-K1 Gal4-RORA LBD luciferase reporter, luminescence; percent increase over mock-subtracted basal signal; activation, % at 10 µM; 65,000 tested, 1.5% active;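 active = activation above the mean of all tested compounds plus 3 SD, cut at about 49% in these data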
Target sequence (P35398 whole entry, looked up, the tested form may be a part): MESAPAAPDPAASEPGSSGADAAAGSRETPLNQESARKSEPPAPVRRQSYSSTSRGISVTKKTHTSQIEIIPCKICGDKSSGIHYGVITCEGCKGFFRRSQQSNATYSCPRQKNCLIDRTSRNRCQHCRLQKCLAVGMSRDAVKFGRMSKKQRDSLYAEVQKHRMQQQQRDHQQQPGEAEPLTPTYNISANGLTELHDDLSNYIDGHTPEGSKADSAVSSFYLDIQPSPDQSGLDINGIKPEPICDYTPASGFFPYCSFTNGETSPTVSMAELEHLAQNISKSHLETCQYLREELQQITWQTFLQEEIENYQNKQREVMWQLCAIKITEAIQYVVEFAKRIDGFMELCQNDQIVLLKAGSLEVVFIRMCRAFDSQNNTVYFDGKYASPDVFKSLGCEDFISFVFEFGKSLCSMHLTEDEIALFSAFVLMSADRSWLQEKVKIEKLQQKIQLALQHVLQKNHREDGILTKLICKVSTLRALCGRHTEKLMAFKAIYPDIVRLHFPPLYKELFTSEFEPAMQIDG
SF-1 act = SF-1 (human) activation. 65,000 tested, 1.9% active. CHO-K1 Gal4-SF-1 LBD luciferase reporter; % increase over DMSO SF-1-specific signal. AID 522. activation, % at 10 µM. Q13285;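 active = activation above the mean activation of all tested compounds plus 3 SD, cut at about 50% in these data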
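Test system: CHO-K1 cells with Gal4–hSF-1 LBD chimera plus Gal4-driven luciferase; Input: 4,000 cells/well; Compound: 10 µM only; Times: 20 h compound treatment, 37 °C; Measured by: steady-glow luciferase luminescence, read after 15 min reagent incubation; Measure: percent activation versus DMSO; Control set: DMSO and mock-transfected background; Replicates: one test per compound.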
D1 mod = allosterically modulates the human D1 dopamine receptor | HEK293 D1, CRE-luciferase, dopamine EC30 potentiation; actives deviate in either direction | B-score at 10 µM | 58,000 tested, 5.9% active | AID 641;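 active = luminescence count or its row- and column-corrected plate score outside the 99.7% band of the plate's sample wells, on either side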
M1 antag confirm = M1 muscarinic receptor (rat) antagonism, confirmed; calcium response (max-min fluorescence) at 10 µM; 1,700 tested, 43% active; CHO-M1 cells, Fluo-4 calcium, ACh EC80 antagonism; hits give low values; shares compounds with M1 antagonist; AID 677;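 active = calcium response below the same-plate mean of wells given acetylcholine alone at its 80%-effect dose, minus 3 SD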
mGluR4 antag = acts on human mGluR4 in M1 antagonist selectivity test; shares compounds with M1 antagonist; CHO-mGluR4 calcium flux, Fluo-4 fluorescence, glutamate EC80; hits give low values; fluorescence response (max-min) at 10 µM; 1,700 tested, 0.9% active;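 active = fluorescence response below the plate's average for near-maximal glutamate wells, less 3 SD of those wells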;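 note: raw unnormalized fluorescence span taken in the window right after glutamate addition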
Numbers stand for hits; i = inactive; ? = inconclusive; nt = no result given.

SMILES	M1 agonist	M1 antagonist	mHtt clearance	RORA act	SF-1 act	D1 mod	M1 antag confirm	mGluR4 antag
CCCCn1c(Cc2ccccc2)n[nH]c1=S	i	-11.6	nt	i	i	i	53	i
CC1(C)CN=C(NC2CCCCC2)S1	i	-4.8	nt	i	i	i	459	i
CN1CCN(c2nc3nonc3nc2N2CCN(C)CC2)CC1	i	i	i	i	i	i	nt	nt
O=C(COC(=O)c1ccccc1Oc1ccccc1)NC1CCS(=O)(=O)C1 (stereo unspecified)	i	-1.5	nt	i	i	i	i	i
O=C(CN1C(=O)c2ccccc2C1=O)Nc1ccc(-c2nc3ccccc3o2)cc1	i	i	nt	i	i	i	nt	nt
COCCCn1c(=S)[nH]c2ccc(N3CCOCC3)cc2c1=O	i	-10.6	nt	i	i	i	i	i
CN1CCN(CC(=O)n2c3c(c4ccccc42)CCCC3)CC1	i	-2.9	nt	i	i	i	457	i
COC(=O)COc1ccc(S(=O)(=O)Nc2ccc(NC(C)=O)cc2)cc1C	i	-3.1	i	i	i	i	i	i
CCC(C)NS(=O)(=O)c1cccs1 (stereo unspecified)	i	-3.41	nt	i	i	i	i	i
O=C(CN1CCOCC1)Nc1ccc(Oc2ccc(NC(=O)CN3CCOCC3)cc2)cc1	i	i	i	i	i	i	nt	nt
O=C(Nc1cccc(NC(=O)c2nccc3ccccc23)c1)c1ccco1	i	i	nt	i	i	i	nt	nt
COc1ccc(C(=O)Nc2ccc(Cl)cc2C(=O)NCc2ccco2)cc1	nt	nt	i	nt	nt	nt	nt	nt
CCSc1cc(C2C(C(=O)OC)=C(C)NC3=C2C(=O)CCC3)c(C)o1 (stereo unspecified)	i	i	i	i	i	i	nt	nt
COc1ccccc1N/C(=N/S(=O)(=O)c1ccc(C)cc1)c1ccc(Cl)cc1	nt	nt	i	nt	nt	nt	nt	nt
O=C(CSc1nnc(CNC(=O)c2ccccc2F)o1)c1ccccc1	i	-3.2	nt	i	i	i	i	i
O=C(Cn1nc(-c2ccc(Cl)cc2)ccc1=O)NCC1CCCO1 (stereo unspecified)	i	-0.8	?	i	i	i	i	i
CCOC(=O)CSc1nc(C)c2cc(OC)ccc2n1	i	i	nt	i	i	i	nt	nt
CCc1ccc(OCc2nnc(SCC(=O)NCc3ccco3)o2)cc1	i	i	i	i	i	i	nt	nt
CCOc1ccc(NC(=O)CN(c2ccc(OC)cc2)S(C)(=O)=O)cc1	i	-3.5	nt	77	i	i	i	i
Cc1noc(C)c1CSc1nc2ccccc2c(=O)n1-c1ccc(Cl)cc1	nt	nt	i	nt	nt	nt	nt	nt
CCOC(=O)C1CCN(CC(O)COc2ccc(C(C)(C)CC)cc2)CC1 (stereo unspecified)	i	-4.72	nt	i	i	nt	i	i
CCCc1cc(Nc2c(C)n(C)n(-c3ccccc3)c2=O)n2c(nc3ccccc32)c1C#N	i	-2.4	nt	i	i	nt	i	i
CCC(C)NC(=O)C1=C(C)C(=O)OC12CCC(C)CC2 (stereo unspecified)	i	i	nt	i	i	i	nt	nt
CCN(CC)C(=O)CSc1nnc(-c2cc3ccccc3cc2O)n1CC	i	-3.4	i	i	i	i	i	i
C=CCNc1nc(N2CCCC2)nc2ccccc12	i	-3.4	i	i	i	-4.5	i	i
SMILES	M1 agonist	M1 antagonist	mHtt clearance	RORA act	SF-1 act	D1 mod	M1 antag confirm	mGluR4 antag
O=C(CCN1CCc2ccccc2C1)c1ccc2c(c1)OCCO2	i	-5.7	i	i	i	i	487	i
O=C(CSCC(=O)NC1CC1)Nc1ccc2ccccc2c1	nt	nt	i	nt	nt	nt	nt	nt
CC1(C)CC2CC(C)(CN2C(=O)C23CCC(C)(C(=O)O2)C3(C)C)C1 (stereo unspecified)	i	i	nt	i	i	i	nt	nt
O=C(C1CCCCC1)N(CCN1CCCC1)c1nc2ccccc2s1	i	-2.3	i	i	i	i	i	i
CCOC(=O)c1nnn(-c2ccccc2C#N)c1C	i	i	nt	i	i	i	nt	nt
CC(C)C(=O)Nc1cccc(C(=O)NCc2ccc3c(c2)OCO3)c1	i	i	i	i	i	i	nt	nt
COc1ccc(N2C(=O)C3CCCN3C2c2ccccc2)cc1 (stereo unspecified)	i	i	i	i	i	i	nt	nt
CC1CCCC(C)N1CC(O)COc1ccc(Cl)cc1 (stereo unspecified)	i	-3.2	i	i	i	i	501	i
CC(C)Oc1ccc(C(=O)Nc2ccc(N3CCCC3)cc2)cc1	i	-2.1	i	i	i	i	405	i
CS(=O)CSc1nc2c(cc1C#N)CCCC2 (stereo unspecified)	i	-9.3	i	i	i	i	260	i
Cc1ccc(CNC(=O)C2CCCN(c3nc4ccccc4o3)C2)cc1 (stereo unspecified)	i	i	nt	i	i	i	nt	nt
Cc1oc(CC(C)C)cc1C(=O)Nc1cccc2ccccc12	nt	nt	i	nt	nt	nt	nt	nt
COc1cccc(NS(=O)(=O)c2c(C)n(C)c(=O)n(C)c2=O)c1	nt	nt	i	nt	nt	nt	nt	nt
Cc1ccc(-n2ncc3c(NCCCN4CCOCC4)ncnc32)c(C)c1	i	i	i	i	i	i	nt	nt
Nc1nc2ccccc2n1/N=C/c1ccc(Br)cc1	i	-6.7	nt	70	69	i	i	i
O=C(CN1CCCC1)Nc1ccc(NC(=O)Nc2ccccc2Cl)cc1	i	-1.7	i	i	i	i	i	i
O=C(NCCN1CCN(C(=O)c2cccs2)CC1)c1cccs1	i	-2.3	i	i	i	i	i	i
Cc1ccc(-c2nnc3c4ccccc4c(C)nn23)cc1NC(=O)CN1CCOCC1	nt	nt	i	i	i	i	nt	nt
O=C(O)c1cc2nc(-c3ccccc3)cc(C(F)(F)F)n2n1	i	i	i	i	i	i	nt	nt
COC(=O)c1ccccc1NS(=O)(=O)c1cn(C)c(=O)n(C)c1=O	i	i	i	i	i	i	nt	nt
Cc1cc2nc(NC3=NCN(CCCN4CCOCC4)CN3)nc(C)c2cc1C	i	-13.8	nt	i	i	i	21.9	i
CCCCOC(=O)Nc1cccc(C(C)=O)c1	i	-4.8	nt	i	i	i	i	i
O=C(Cn1c(=O)oc2cc(S(=O)(=O)N3CCc4ccccc43)ccc21)NC1CCCC1	i	-4.3	i	i	i	i	503	i
COc1ccccc1C(=O)Nc1ccc(S(=O)(=O)Nc2cc(C)on2)cc1	i	i	i	i	i	i	nt	nt
Cc1c(C#N)c(SCC(N)=O)nc2c1CCCC2	i	-2	nt	i	i	nt	i	i
CC(C)(C)c1cnnn1-c1ccc(NC(=O)c2ccc(Br)o2)cc1	i	-2.3	nt	i	i	nt	560	i
CCN(CC)C(=O)CSc1nnc([C@H](CCSC)NC(=O)OC(C)(C)C)o1	i	i	i	i	i	i	nt	nt

Assay outcomes deposited in PubChem by several laboratories.
